# According to publication PMC9524259 (Journal of medicinal chemistry, 2022):
# Entries after “also recorded” stand apart in the source; their conditions may differ.
# Columns and labels:
# [1] = molecular target: T1, gankyrin in MDA-MB-231 cells (Homo sapiens, UniProt O75832); assay: Cellular thermal shift assay; format: cell-based; details: 2 μM, 48 h
# T1 sequence (O75832 1-226): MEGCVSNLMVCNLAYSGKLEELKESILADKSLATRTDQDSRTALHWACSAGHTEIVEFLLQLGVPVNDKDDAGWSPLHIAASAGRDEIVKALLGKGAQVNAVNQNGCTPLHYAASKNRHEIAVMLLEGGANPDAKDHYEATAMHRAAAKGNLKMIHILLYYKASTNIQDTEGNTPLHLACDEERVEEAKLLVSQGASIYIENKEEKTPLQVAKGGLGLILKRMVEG
# Outline: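 Intact MDA-MB-231 cells were treated 48 h with 2 μM test compound (0.5% DMSO final) or DMSO. Cells were split into aliquots and heated separately at 50, 53, 56, 59, 62 and 65 °C. Lysis was in RIPA on ice for 60 min, then lysates were cleared at 15,000 rpm, 15 min, 4 °C. Equal protein was immunoblotted for gankyrin with actin as reference, and melt curves were built; mean ± SD, n = 3.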
# MDA-MB-231 cells [2] = assay: Clonogenic assay, MDA-MB-231; format: cell-based; details: 48 h treatment then 7 days fresh media
# Outline: (§1)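 Cells were seeded at 125 cells/mL in 6-well plates and left overnight to attach. Test compound was applied at two concentrations for 48 h at 37 °C, then removed. Fresh medium followed, changed every alternate day, for 7 days. Cells were washed in PBS, fixed in 4% paraformaldehyde and stained with 0.2% crystal violet for 1 h. Colonies of >50 cells were counted, and % growth was calculated relative to control; mean ± SD, n = 3.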
# MDA-MB-231 spheroids = assay: Live-dead cell assay, MDA-MB-231 spheroids; format: cell-based; details: day 15, IC50 and half IC50 concentrations
# Outline: (§2)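 Spheroids from the growth study were stained after day 15 with calcein AM (live) and EthD-III (dead). Incubation was 30 min in the dark at room temperature, followed by fluorescence imaging at 4X. Live and dead signal were quantified; mean ± SD, n = 4.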
# gankyrin [3] = molecular target: T2, gankyrin (Homo sapiens, UniProt O75832); assay: Circular dichroism spectra and thermal denaturation; format: binding; details: for CD spectra: α-helical (secondary structure) content of gankyrin: 100 nM to 1.5 μM compound, minima at 208 and 222 nm; for thermal denaturation of gankyrin monitored at 217 nm: 1.5 μM compound, 5 – 90 °C; for gankyrin precipitation in CD sample (visual examination): in presence of compound
# T2 sequence (O75832 1-226): T1 sequence (O75832 1-226)
# Outline: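 Gankyrin, His6-tagged, was expressed in LB cultures with 1 mM IPTG induction at 25 °C for ~5 h. It was purified by Ni-IMAC, the tag cut with TEV, then dialysed and re-passed over Ni-IMAC. CD was run in 1x PBS, 0.5% DMSO, pH 7.4, in a 1 mm cuvette, with test compound at 100 nM–1.5 μM. Spectra covered 190–260 nm with six accumulations. Thermal melts were read at 217 nm, 5–90 °C, 1 °C/min.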
# MDA-MB-231 cells [4] = assay: Western blot of TSP levels, MDA-MB-231; format: cell-based; details: 48 h; for p53 levels: mutant p53
# Outline: (§3)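 Cells in 10 cm dishes were treated 48 h with varying concentrations of test compound (0.5% DMSO final) or DMSO alone. HuH6 and MDA-MB-231 were grown in DMEM/10% FBS; A549 in RPMI 1640. Harvested cells were lysed in RIPA with protease/phosphatase inhibitors, on ice for 60 min. Equal protein (15 μg) was run under reducing conditions and blotted to PVDF. Probes were p53, phospho-p53 S6 and S15, Rb, gankyrin, and cyclophilin.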
# MDA-MB-231 cells [5] = assay: Cell cycle analysis, MDA-MB-231; format: cell-based; details: 2 μM, 72 h
# Outline: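 MDA-MB-231 cells in 10 cm dishes were exposed to 2 μM test compound (0.1% DMSO final) or DMSO alone for 72 h. Harvested cells were normalized, fixed in 70% ethanol at −20 °C overnight, pelleted and stained with a PI kit for 40 min at 37 °C. Analysis was by flow and imaging cytometry; mean ± SD, n = 3.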
# gankyrin [6] = molecular target: T2, gankyrin; assay: Protein thermal shift; format: binding; details: Table S1
# HuH6 cells = assay: Western blot of TSP levels, HuH6; format: cell-based, human; details: 48 h (Figure S1)
# Outline: as §3
# MDA-MB-231 cells [7] = assay: Antiproliferative MTT assay, MDA-MB-231; format: cell-based; details: for IC50: read-out: MDA-MB-231 IC50, 72 h with drug, MTT assay
# A549 cells [8] = assay: Antiproliferative MTT assay, A549; format: cell-based; details: for IC50: read-out: A549 IC50, 72 h with drug, MTT assay
# A549 cells [9] = assay: Western blot of TSP levels, A549; format: cell-based; details: 48 h
# Outline: as §3
# A549 cells [10] = assay: Clonogenic assay, A549; format: cell-based; details: 0.15 μM, 48 h treatment then 7 days fresh media
# Outline: as §1
# A549 cells [11] = assay: Cell cycle analysis, A549; format: cell-based; details: 0.3 μM, 72 h
# A549 spheroids = assay: Live-dead cell assay, A549 spheroids; format: cell-based; details: day 15, both concentrations
# Outline: as §2
# gankyrin in A549 cells = molecular target: T3, gankyrin in A549 cells (Homo sapiens, UniProt O75832); assay: Cellular thermal shift assay; format: cell-based; details: 0.3 μM, 48 h
# T3 sequence (O75832 1-226): T1 sequence (O75832 1-226)
molecule,measurement,setting,value
"O=C(CCCn1cc(-c2ccc(C(F)(F)F)cc2)nn1)Nc1ccc(-c2ccccc2)cc1 [Compound 51d, N-4-Biphenylyl4-{4-[p-(trifluoromethyl)phenyl]-1H-1,2,3-triazol-1-yl}butyramide]",gankyrin thermal stability (CETSA),[1],significantly decreased
same,% colony growth,MDA-MB-231 cells [2]; 1.0 μM,72.4%
same,green fluorescence intensity (live cells),MDA-MB-231 spheroids,significant decrease in green fluorescence intensity (live cells)
same,red fluorescence intensity (dead cells),MDA-MB-231 spheroids,significant increase in red fluorescence intensity (dead cells)
same,CD spectra: α-helical (secondary structure) content of gankyrin,gankyrin [3],weakening of secondary structure content in gankyrin
same,thermal denaturation of gankyrin monitored at 217 nm,gankyrin [3],maintained gankyrin’s expected two-state transition but unfolded at an accelerated rate
same,gankyrin precipitation in CD sample (visual examination),gankyrin [3],only showed marginal precipitation
same,Rb levels,MDA-MB-231 cells [4],increase in Rb levels
same,gankyrin levels,MDA-MB-231 cells [4],remained relatively unchanged
same,p53 levels,MDA-MB-231 cells [4],relatively unchanged levels of p53
same,cell population in the G2/M phase,MDA-MB-231 cells [5],decrease in the cell population in the G2/M phase
same,cell population in the S phase,MDA-MB-231 cells [5],relatively unchanged
same,cells in the G0/G1 phase,MDA-MB-231 cells [5],significant increase in the number of cells in the G0/G1 phase
same,gankyrin binding by protein thermal shift,gankyrin [6],effectively bind gankyrin
same,p53 and Rb levels,HuH6 cells,increased levels of both p53 and Rb
"Methyl p-{4-[3-(p-tolylcarbamthioyl)propyl]-1H-1,2,3-triazol-1-yl}benzoate [Compound 24]",IC50,MDA-MB-231 cells [7],82.4 µM
same,IC50,A549 cells [8],> 100 µM
"Cc1ccc(NC(=O)CCCn2cc(-c3ccc(C(F)(F)F)cc3)nn2)cc1 [Compound 51b, N-p-Tolyl4-{4-[p-(trifluoromethyl)phenyl]-1H-1,2,3-triazol-1-yl}butyramide]",% colony growth,MDA-MB-231 cells [2]; 2.30 μM,60.3%
same,green fluorescence intensity (live cells),MDA-MB-231 spheroids,decrease in green intensity (live cells)
same,red fluorescence intensity (dead cells),MDA-MB-231 spheroids,increase in red fluorescence intensity (dead cells)
same,CD spectra: α-helical (secondary structure) content of gankyrin,gankyrin [3],enhancement in the 222 nm spectral minimum; also recorded: signal enhancement
same,thermal denaturation of gankyrin monitored at 217 nm,gankyrin [3],complete denaturation across the entire measured temperature range
same,Rb levels,MDA-MB-231 cells [4],increase in Rb levels
same,gankyrin levels,MDA-MB-231 cells [4],remained relatively unchanged
same,p53 levels,MDA-MB-231 cells [4],relatively unchanged levels of p53
same,gankyrin binding by protein thermal shift,gankyrin [6],effectively bind gankyrin
"COC(=O)c1ccc(-n2cc(CCCC(=S)Nc3ccc(C)cc3)nn2)cc1 [Compound 21, Methyl p-{4-[3-(p-tolylcarbamthioyl)propyl]-1H-1,2,3-triazol-1-yl}benzoate]",improvement in antiproliferative activity against MDA-MB-231 as compared to cjoc42,MDA-MB-231 cells [7],8–10 fold
same,improvement in antiproliferative activity against A549 as compared to cjoc42,A549 cells [8],~10 fold
"COC(=O)c1ccc(-n2cc(CCCOc3ccc(C)cc3)nn2)cc1 [Compound 33, Methyl p-{4-[3-(p-tolyloxy)propyl]-1H-1,2,3-triazol-1-yl}benzoate]",improvement in antiproliferative activity against MDA-MB-231 as compared to cjoc42,MDA-MB-231 cells [7],8–10 fold
"Methyl p-{4-[3-(p-toluoxy)propyl]-1H-1,2,3-triazol-1-yl}benzoate [Compound 25]",IC50,MDA-MB-231 cells [7],> 100 µM
same,IC50,A549 cells [8],> 100 µM
"COC(=O)c1ccc(-c2cn(CCCC(=O)Nc3ccc(-c4ccccc4)cc3)nn2)cc1 [Compound 51c, Methyl p-{1-[3-(N-4-biphenylylcarbamoyl)propyl]-1H-1,2,3-triazol-4-yl}benzoate]",Rb levels,A549 cells [9],increased Rb levels
same,gankyrin levels,A549 cells [9],remained relatively unchanged
same,p53 levels,A549 cells [9],relatively unchanged p53 levels
same,phosphorylated p53 (Ser6) levels,A549 cells [9],increase the expression levels of phosphorylated p53 (Ser6)
same,phosphorylated p53 (Ser15) levels,A549 cells [9],also increased phosphorylated p53 (Ser15) expression levels
same,% colony growth,A549 cells [10],61.9%
same,cell population in the S and G2/M phases,A549 cells [11],significantly decreasing the cell population in the S and G2/M phases
same,cells in the G0/G1 phase,A549 cells [11],significant increase in the number of cells in the G0/G1 phase
same,green intensity (live cells),A549 spheroids,dose-dependent decrease in green intensity
same,red intensity (dead cells),A549 spheroids,increase in red intensity
same,gankyrin thermal stability (CETSA),gankyrin in A549 cells,significant ability to decrease gankyrin thermal stability
same,CD spectra: α-helical (secondary structure) content of gankyrin,gankyrin [3],weakening of secondary structure content in gankyrin
same,thermal denaturation of gankyrin monitored at 217 nm,gankyrin [3],complete denaturation across the entire measured temperature range
same,gankyrin precipitation in CD sample (visual examination),gankyrin [3],only showed marginal precipitation
same,gankyrin binding by protein thermal shift,gankyrin [6],effectively bind gankyrin
"COC(=O)c1ccc(-n2cc(CCCC(=O)Nc3ccc(C)cc3)nn2)cc1 [Compound 20, Methyl p-{4-[3-(N-p-tolylcarbamoyl)propyl]-1H-1,2,3-triazol-1-yl}benzoate]",improvement in antiproliferative activity against MDA-MB-231 as compared to cjoc42,MDA-MB-231 cells [7],8–10 fold
"COC(=O)c1ccc(-n2cc(CCCNC(=O)Nc3ccc(C)cc3)nn2)cc1 [Compound 26, Methyl p-(4-{3-[3-(p-tolyl)ureido]propyl}−1H-1,2,3-triazol-1-yl)benzoate]",improvement in antiproliferative activity against MDA-MB-231 as compared to cjoc42,MDA-MB-231 cells [7],8–10 fold
